# Source: PubChem BioAssay (Sanford-Burnham Center for Chemical Genomics)
# The list is not random: actives were taken first. Their share in the collection is about 3%.
# SENP8 block-1 – inhibitors of human SENP8 protease | purified SENP8, Z-RLRGG-aminoluciferin cleavage, luminescence | inhibition, % at 10 µM | 330,000 tested, 1.2% active | AID 2540; in the data active means inhibition above about 50%
# Target sequence (Q96LD8 whole entry, looked up): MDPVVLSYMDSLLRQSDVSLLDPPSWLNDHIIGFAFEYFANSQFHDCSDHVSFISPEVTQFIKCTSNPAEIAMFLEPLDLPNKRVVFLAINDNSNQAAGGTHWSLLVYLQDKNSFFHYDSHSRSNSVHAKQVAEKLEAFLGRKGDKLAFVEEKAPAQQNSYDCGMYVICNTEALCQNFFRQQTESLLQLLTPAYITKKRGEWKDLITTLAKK
# SENP7 inh – blocks the human protease SENP7 | Q9BQF6 | recombinant SENP7, Z-RLRGG-aminoluciferin luminescence, 40 min | inhibition, % at 5 µM | 330,000 tested, 1.5% active | AID 434973;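 active means inhibition above about 50% at the single test dose, limit read from the data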;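 further: plate controls were DMSO with enzyme for no effect and no enzyme buffer wells for full effect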
# SENP8 block-2 – SENP8 (human) protease inhibition; recombinant SENP8, Nedd8 substrate fluorescence; inhibition, % at 20 µM; 360,000 tested, 0.64% active; in the data active means inhibition mostly above about 40%, no sharp cut-off; inactive means mostly below about 27%
# SENP6 inh – blocks the human protease SENP6; Q9GZR1; Recombinant SENP6 catalytic domain, aminoluciferin luminescence; inhibition, % at 10 µM; 330,000 tested, 1.8% active;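 active means inhibition above about 50% at the single tested dose, limit read from the data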;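 further: plate controls were DMSO wells with enzyme for no effect and DMSO wells lacking enzyme for full effect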
# Target sequence (Q9GZR1 628-1112 limits assumed): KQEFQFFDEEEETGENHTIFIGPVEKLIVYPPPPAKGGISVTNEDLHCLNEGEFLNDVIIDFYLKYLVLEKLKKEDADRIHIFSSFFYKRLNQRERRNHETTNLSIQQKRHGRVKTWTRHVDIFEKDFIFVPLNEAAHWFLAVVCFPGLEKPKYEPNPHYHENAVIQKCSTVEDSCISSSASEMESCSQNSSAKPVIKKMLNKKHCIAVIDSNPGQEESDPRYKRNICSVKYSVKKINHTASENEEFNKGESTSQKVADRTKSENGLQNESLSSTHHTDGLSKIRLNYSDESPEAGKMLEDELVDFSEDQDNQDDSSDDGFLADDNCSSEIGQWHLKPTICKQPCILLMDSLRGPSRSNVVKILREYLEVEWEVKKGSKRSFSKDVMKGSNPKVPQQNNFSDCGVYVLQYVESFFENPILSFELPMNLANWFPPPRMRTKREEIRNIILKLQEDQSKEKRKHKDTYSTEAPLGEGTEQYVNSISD
# UBC13 inh – human UBC13 polyubiquitination inhibition. UBC13 polyubiquitin chain formation, TR-FRET. 330,000 tested, 0.47% active. P61088. inhibition, % at 20 µM. AID 485273; in the data active means inhibition above about 45%, passing the limit was not always enough
# Apaf1 inhib – blocks human Apaf-1 apoptosome activity; O14727; reconstituted apoptosome caspase-3 activity, DEVD-Rh110 fluorescence; AID 489030; inhibition, % at 20 µM; 330,000 tested, 0.71% active; active means inhibition of at least 40% at 20 µM;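 further: plate controls were DMSO wells for no effect and DEVD-CHO caspase inhibitor wells for full effect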
#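 System: reconstituted apoptosome with Apaf-1, cytochrome c, caspase-9, procaspase-3, dATP; Signal: Rh110 fluorescence intensity; Schedule: 30 min compound preincubation, 50 min activation, room temperature; Reagent: cytochrome c trigger plus (Z-DEVD)2-Rh110 caspase-3 substrate.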
# SENP8 confirm – human SENP8 inhibition, confirmed; shares compounds with SENP7 inh; Recombinant SENP8, Z-RLRGG-aminoluciferin luminescence, 60 min; inhibition, % at 12.5 µM; 6,200 tested, 40% active;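 active means mean inhibition across replicates above about 50%, limit read from the data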
# SENP6 confirm – confirmation of human SENP6 protease inhibitors. shares compounds with SENP7 inh. recombinant SENP6, Z-RLRGG-aminoluciferin luminescence. inhibition, % at 12.5 µM. 6,200 tested, 58% active. AID 488915
# SENP7 confirm – confirmation of human SENP7 protease inhibitors | shares compounds with SENP7 inh | recombinant SENP7, Z-RLRGG-aminoluciferin luminescence, 40 min | inhibition, % at 12.5 µM | 6,200 tested, 69% active | AID 488917
# Casp3 SENP sel – inhibits human caspase-3 in SENP selectivity test; 6,200 tested, 60% active; inhibition, % at 12.5 µM; AID 488918; purified caspase-3, Z-DEVD-aminoluciferin luminescence, 60 min; shares compounds with SENP7 inh;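 active means mean inhibition above about 50%, limit read from the data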;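 further: plate controls were enzyme with DMSO for no effect and wells without caspase-3 for full effect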
# Luc interf – luminescence interference (SENP counter-screen). 6,200 tested, 39% active. inhibition, % at 12.5 µM. shares compounds with SENP7 inh. AID 488919. Pre-incubated SENP8/Z-RLRGG-aminoluciferin, luciferase luminescence interference;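 active means mean inhibition above about 50% when retested at one dose, limit read from the data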;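 further: plate controls were DMSO wells with completed reaction for no effect and substrate without enzyme for full effect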
# The depositor's hits bear a star; i = inactive; · = no result given.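 How the source made its calls, unless noted: active means mean inhibition above about 50% in the one-dose retest (limit read from the data); inactive means the rest.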
SMILES,SENP8 block-1,SENP7 inh,SENP8 block-2,SENP6 inh,UBC13 inh,Apaf1 inhib,SENP8 confirm,SENP6 confirm,SENP7 confirm,Casp3 SENP sel,Luc interf
Cc1ccc(NC(=O)c2cnccn2)cc1C,39.1,70.7*,12.2,68.7*,-1.4,6.0,66.0*,60.8*,83.4*,84.1*,63.4*
CN(C)c1ccc(/C=C/c2nc3ccccc3c(=O)[nH]2)cc1,93.0*,95.2*,-233.7,-11.8,-19.1,15.7,46.9,89.7*,102.8*,95.8*,38.5
COc1ccc(-c2cc3ccccc3[nH]2)cc1,10.0,61.4*,-404.3,52.8*,16.9,-35.2,9.0,20.6,66.2*,39.1,21.2
O=C(Nc1cccnc1Cl)c1ccc(Cl)cc1,-1.1,6.7,7.3,-3.2,2.5,-6.9,·,·,·,·,·
COc1cccc(/C=N/NC(=S)Nc2cccc(C(=O)O)c2)c1O,95.3*,97.6*,-202.9,96.8*,3.7,-7.0,98.5*,99.0*,101.9*,97.2*,83.9*
COc1cc(/C=N/Nc2nc3ccccc3o2)cc(OC)c1O,2.2,-5.0,-99.0,4.6,-6.0,-7.4,·,·,·,·,·
Cc1ccc(-c2cnc3cc(C)nn3c2)cc1,46.6,75.1*,-5.3,58.0*,-6.2,-0.5,50.7*,60.8*,82.8*,72.0*,25.3
COc1ccc(C(=O)Nc2ccc(Cl)c(Cl)c2)c(OC)n1,-5.5,51.3*,8.7,11.7,5.0,0.7,17.8,14.0,25.3,33.8,14.1
COc1cc2sc3cc(NCCCN4CCOCC4)ccc3c(=O)c2cc1OC,43.1,74.9*,-462.9,69.5*,33.2,9.7,-10.2,-3.6,-2.2,16.8,29.2
CCOc1cc(/C=N/Nc2ccc(S(=O)(=O)Nc3ccccc3C(=O)O)cc2[N+](=O)[O-])cc(Cl)c1O,·,·,30.1,·,·,·,·,·,·,·,·
Cc1noc(C)c1C(=O)Nc1nc2ccc(Cl)cc2s1,94.7*,94.0*,-48.3,96.2*,7.6,-5.5,92.1*,95.5*,101.0*,93.2*,65.6*
COc1cc2c(cc1OC)C(c1ccc3c(c1)Cc1ccccc1-3)OC(=O)C2 (stereo not given),·,·,12.6,·,·,·,·,·,·,·,·
Cc1ccc(-c2nc3cc(C)c(Br)c(C)n3c2Cc2ccsc2)cc1,·,·,1.6,·,·,·,·,·,·,·,·
O=C(O)C1=CCC(c2ccc(Cl)c(Cl)c2)N(S(=O)(=O)c2ccc(F)cc2)C1c1cccc(F)c1 (stereo not given),·,·,14.7,·,·,·,·,·,·,·,·
NC(=O)c1cccc(-c2noc(-c3ccccc3F)n2)c1,55.6*,57.3*,9.0,74.0*,20.1,3.3,4.1,51.5*,81.2*,66.5*,12.2
OC[C@@H]1CN(Cc2cccnc2)C[C@H](n2cnc3c(NC4CCCC4)ncnc32)O1,·,·,22.1,·,·,·,·,·,·,·,·
O=C(O)C(Oc1ccc2cc(-c3ccc(Cl)cc3)c(=O)oc2c1)c1ccccc1 (stereo not given),46.2,29.6,i,76.7*,-4.0,0.4,73.7*,75.3*,63.4*,44.2,14.3
Cc1ccc2nc(NC(=O)c3ccc(-c4nc5ccccc5s4)s3)sc2c1,3.2,0.7,-207.0,-4.3,-19.0,5.4,·,·,·,·,·
O=Nc1c2cc(-c3ccccc3)[nH]nc-2c2ccccc12,·,·,13.9,·,·,·,·,·,·,·,·
O=S(=O)(/N=C/c1ccccc1O)c1cccs1,-4.3,4.3,15.4,-4.8,-0.5,-7.6,·,·,·,·,·
CC(C)C(=O)Nc1cccc(S(=O)(=O)NC2=NCCC2)c1,·,·,14.8,·,·,·,·,·,·,·,·
CN(C(=O)OC(C)(C)C)c1ccc(-c2nc3ccccc3s2)cc1,94.9*,100.2*,-487.8,100.3*,24.1,25.3,94.9*,96.8*,100.2*,92.9*,46.3
CCOc1cccc(CNc2ccc(O)cc2)c1OCc1ccc(Cl)cc1,-3.4,21.2,29.5,-6.0,-0.7,31.8,·,·,·,·,·
C=C1CCc2c([nH]c3ccc(OCC(C)C)cc23)C1=O,8.1,-1.8,-278.8,94.7*,1.1,19.0,12.4,3.8,7.1,4.3,3.4
O=C(OCc1ccccc1)N1CCC2CC1c1cc(/C=C/CCCSc3ncccn3)ccc12 (stereo not given),·,·,18.6,·,·,·,·,·,·,·,·
SMILES,SENP8 block-1,SENP7 inh,SENP8 block-2,SENP6 inh,UBC13 inh,Apaf1 inhib,SENP8 confirm,SENP6 confirm,SENP7 confirm,Casp3 SENP sel,Luc interf
O=C(/C=C/Nc1ccc(F)cc1F)c1ccc(Br)cc1,0.0,67.5*,-63.9,15.6,-14.3,-6.9,-5.8,-3.2,-1.4,16.9,3.4
C/C(=N\OC(=O)c1ccc(Cl)cc1)c1nccs1,27.7,87.9*,7.9,72.1*,6.2,2.9,27.5,27.8,65.0*,40.7,31.5
CCc1ccc(NC(=O)c2noc3c2CCC3)cc1,70.3*,60.0*,12.7,88.0*,1.8,-0.6,79.7*,80.1*,96.5*,84.1*,81.4*
Fc1ccc(NC(=S)Nc2cccc3ccccc23)cc1F,48.2,20.5,-388.0,62.4*,-31.6,80.6*,10.7,5.9,15.5,10.9,9.4
N#Cc1ccc(C(C(=O)NC2CCCCC2)n2c(=O)c(-c3ccccc3)nc3ccccc32)cc1 (stereo not given),·,·,-370.8,·,·,·,·,·,·,·,·
Cc1c(C#N)c(O)[nH]c(=O)c1N=Nc1ccc(S(N)(=O)=O)cc1,26.5,-19.7,26.0,51.2*,-102.0,30.5,42.6,37.5,71.1*,75.2*,51.8*
O=C(O)c1ccc(Nc2cnc3ccccc3n2)cc1,88.1*,96.6*,-70.4,92.9*,3.1,-11.5,91.6*,92.3*,100.5*,96.8*,86.7*
O=C(Nc1ccc2c(c1)CCC2)Nc1ccccc1Cl,91.2*,94.4*,1.1,94.6*,1.9,24.9,41.6,92.9*,72.3*,81.4*,17.0
O=C(/C=C/c1cn(CC(O)CN2CCCCC2)c2ccccc12)c1ccccc1 (stereo not given),·,·,-233.7,·,·,·,·,·,·,·,·
COc1ccc(Nc2nc(-c3cc4cccc(OC)c4oc3=O)cs2)cc1,-8.0,-5.5,2.8,-11.8,-7.7,-14.7,·,·,·,·,·
CCCCNC(=O)C[C@@H]1C[C@@]2(C(=O)OCC)CCCC=C2N(CCC2=CCCCC2)C1=O,·,·,19.2,·,·,·,·,·,·,·,·
O=C1c2ccccc2C(c2nnnn2-c2ccc3c(c2)OCCO3)N1C1CC1 (stereo not given),·,·,23.1,·,·,·,·,·,·,·,·
Cc1c(C(=O)NCc2cccc(C(F)(F)F)c2)sc(=O)n1Cc1cccc(F)c1,·,·,4.6,·,·,·,·,·,·,·,·
O=C(Nc1nc2ccccc2[nH]1)c1cccc(F)c1,82.0*,90.8*,-4.4,90.9*,-3.1,13.3,8.4,84.0*,98.5*,92.1*,32.6
